From article PMC8829947 (ACS Omega, 2022)

Legend:
[1] = tested on: E. coli expressing blaNDM-1; experiment: Meropenem rescue concentration, antimicrobial susceptibility test; format: cell-based, Escherichia coli; conditions: for RC in MHB, NDM-1: rescue concentration at meropenem 2 μg/mL
Outline: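 Checkerboard broth microdilution in Mueller–Hinton broth against E. coli carrying the plasmid-borne MBL gene. Meropenem used five 2-fold dilutions and the test compound six 2-fold dilutions, within 0.5–64 μg/mL; the test compound was dissolved in water or 50% methanol. Inoculum was adjusted to OD625 0.08–0.10, then diluted 200-fold. Incubation was 20 h static at 37 °C, read at OD600. RC is the compound concentration restoring susceptibility at meropenem 2 μg/mL. ≥2 replicates.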

[2] = Zn2+ affinity by competition with colorimetric PAR assay; format: binding; conditions: for Kd: read-out: Kd,Zn2, PAR 100 μM, ZnSO4 10 μM, pH 7.5, 3 h at 25 °C
Outline: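 The test compound was titrated into Chelex-100-treated 20 mM HEPES, 100 mM NaCl, pH 7.5, containing PAR 100 μM and ZnSO4 10 μM, then incubated 3 h at 25 °C. Zn2+ displacement from PAR was read as the fall in absorbance at 492 nm. Kd was estimated from the known PAR stability constant at pH 7.4.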

NDM-1 = NDM-1 (Klebsiella pneumoniae, UniProt C7C422); experiment: In vitro enzyme inhibition assay, purified recombinant NDM-1; format: biochemical
Outline: (§1)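 Purified recombinant enzyme at 4 nM was preincubated 5–10 min at RT with varying inhibitor concentrations. Buffer was 50 mM HEPES pH 7.5, 0.2% DMSO, 1% PEG 4000, with either 10 μM ZnSO4 or no zinc (Chelex-100-treated, 2 h, filtered). Reactions were started with nitrocefin (30 μM final, A490) or meropenem (50 μM final, A300) and followed 60 s. IC50 came from the linear portion of progress curves. Duplicates.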

IMP-7 = experiment: In vitro enzyme inhibition assay, purified recombinant IMP-7; format: biochemical; conditions: read-out: IC50 IMP-7 - Zn; Zn2+-depleted (Chelex-100-treated) buffer
Outline: as §1

VIM-2 = VIM-2 (Escherichia coli, UniProt Q5U7L7); experiment: In vitro enzyme inhibition assay, purified recombinant VIM-2; format: biochemical
Outline: as §1

[3] = tested on: A. baumannii ATCC 17978::pROTO2 (NDM-1); experiment: Meropenem rescue and MIC, antimicrobial susceptibility test; format: cell-based, Acinetobacter baumannii; conditions: rescue concentration at meropenem 2 μg/mL
[4] = tested on: K. pneumoniae ATCC 33495::pGDP2 (NDM-1); experiment: as above; format: cell-based, Klebsiella pneumoniae; conditions: rescue concentration at meropenem 2 μg/mL, MHB
[5] = IC50 NDM-1 + Zn, Zn2+-supplemented (10 μM) buffer
[6] = IC50 NDM-1 - Zn, Zn2+-depleted (Chelex-100-treated) buffer

Chain of NDM-1 (C7C422 29-270, looked up, species assumed): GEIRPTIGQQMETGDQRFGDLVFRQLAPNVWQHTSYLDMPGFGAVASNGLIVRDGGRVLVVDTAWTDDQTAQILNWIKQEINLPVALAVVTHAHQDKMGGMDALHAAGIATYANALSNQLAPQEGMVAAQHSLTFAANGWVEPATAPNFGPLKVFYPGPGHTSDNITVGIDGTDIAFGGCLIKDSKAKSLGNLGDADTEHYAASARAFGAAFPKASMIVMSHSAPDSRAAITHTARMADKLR

Row | Compound | RC in MHB, NDM-1 [1] | Kd [2] | IC50 (NDM-1; [5]) | IC50 (NDM-1; [6]) | IC50 (IMP-7) | IC50 (VIM-2) | Zn2+ affinity (in words) ([2]; outside the detection range of the assay, estimated) | RC in MHB, A. baumannii ATCC 17978::pROTO2 (NDM-1) [3] | RC in MHB, K. pneumoniae ATCC 33495::pGDP2 (NDM-1) [4] | rescue concentration (RC), biological activity ([1]; meropenem 2 μg/mL, resistant E. coli, MBL not given)
1 | N[C@@H](CN[C@@H](CN[C@@H](Cc1ccc(OP(=O)(O)O)cc1)C(=O)O)C(=O)O)C(=O)O (mixture of isomers) [Compound 21, (S)-2-Amino-3-(((S)-1-carboxy-2-(((S)-1-carboxy-2-(4-(phosphonooxy)phenyl)ethyl)amino)ethyl)amino)propanoic Acid] | 64 µg/mL | 0.0108 ± 0.0081 µM | 54 ± 5.6 µM | 25.1 ± 8.3 µM | – | – | – | – | – | –
2 | NC(Cc1ccc(O)cc1)C(=O)N[C@@H](CN[C@@H](CN[C@@H](CC(=O)O)C(=O)O)C(=O)O)C(=O)O (stereo in doubt) [Compound 2, ((S)-2-(((S)-2-((R)-2-Amino-3-(4-hydroxyphenyl)propanamido)-2-carboxyethyl)amino)-2-carboxyethyl)-L-aspartic Acid] | >64 µg/mL | 0.0014 ± 0.00056 µM | > 100 µM | > 500 µM | – | – | – | – | – | –
3 | N[C@@H](CN[C@@H](CNC(CS)C(=O)O)C(=O)O)C(=O)O (stereo in doubt) [Compound 11, (S)-2-Amino-3-(((S)-1-carboxy-2-(((S)-1-carboxy-2-mercaptoethyl)amino)ethyl)amino)propanoic Acid] | 32 µg/mL | 0.0002 ± 5e-05 µM | 15.6 ± 0.2 µM | 21.5 ± 0.8 µM | 328 ± 15 µM | 22 ± 1 µM | – | – | – | –
4 | N[C@@H](CN[C@@H](CNC(CS)C(=O)O)C(=O)O)C(=O)O (stereo in doubt) [Compound 12, (S)-2-Amino-3-(((S)-1-carboxy-2-(((R)-1-carboxy-2-mercaptoethyl)amino)ethyl)amino)propanoic Acid] | 32 µg/mL | 0.0044 ± 0.0018 µM | 404 ± 18.2 µM | 5.8 ± 0.5 µM | – | – | – | – | – | –
5 | CC(C)(S)C(NC[C@H](NC[C@H](N)C(=O)O)C(=O)O)C(=O)O (stereo in doubt) [Compound 14, (R)-2-(((S)-2-(((S)-2-Amino-2-carboxyethyl)amino)-2-carboxyethyl)amino)-3-mercapto-3-methylbutanoic Acid] | 32 µg/mL | 0.0026 ± 0.0004 µM | 112 ± 4.8 µM | 185 ± 7.8 µM | > 500 µM | 246 ± 17 µM | – | – | – | –
6 | NCC(=O)N[C@@H](CN[C@@H](CN[C@@H](CC(=O)O)C(=O)O)C(=O)O)C(=O)O [Compound 1, ((S)-2-(((S)-2-(2-Aminoacetamido)-2-carboxyethyl)amino)-2-carboxyethyl)-L-aspartic Acid] | >64 µg/mL | 0.0199 ± 0.0032 µM | > 100 µM | > 500 µM | – | – | – | – | – | –
7 | CN[C@@H](CN[C@@H](CN[C@@H](CC(=O)O)C(=O)O)C(=O)O)C(=O)O [Compound 3, ((S)-2-Carboxy-2-(((S)-2-carboxy-2-(methylamino)ethyl)amino) Ethyl)-L-aspartic Acid] | – | 0.0087 ± 0.0009 µM | 95.3 ± 3 µM | > 500 µM | – | – | – | – | – | –
8 | Cc1ccc(SC[C@@H](N)CN[C@@H](CN[C@@H](CC(=O)O)C(=O)O)C(=O)O)cc1 [Compound 5, ((S)-2-(((S)-2-Amino-3-(P-tolylthio)propyl)amino)-2-carboxyethyl)-L-aspartic Acid] | 32 µg/mL | 0.0014 ± 0.00056 µM | 104 ± 2 µM | 97.2 ± 34.2 µM | – | – | – | – | – | –
9 | CCCSC[C@@H](N)CN[C@@H](CN[C@@H](CC(=O)O)C(=O)O)C(=O)O [Compound 7, ((S)-2-(((S)-2-Amino-3-(propylthio)propyl)amino)-2-carboxyethyl)-L-aspartic Acid] | >64 µg/mL | 0.109 ± 0.04 µM | 29.2 ± 1 µM | > 500 µM | – | – | – | – | – | –
10 | N[C@@H](CN[C@@H](CN[C@@H](CC(=O)O)C(=O)O)C(=O)O)CSCCO [Compound 8, ((S)-2-(((S)-2-Amino-3-((2-hydroxyethyl)thio)propyl)amino)-2-carboxyethyl)-L-aspartic Acid] | 64 µg/mL | 0.06 ± 0.013 µM | > 250 µM | > 500 µM | – | – | – | – | – | –
11 | N[C@@H](CN[C@@H](CN[C@@H](CC(=O)O)C(=O)O)CSc1ccccc1)C(=O)O [Compound 9, ((S)-2-(((S)-2-Amino-2-carboxyethyl)amino)-3-(phenylthio)propyl)-L-aspartic Acid] | >64 µg/mL | 0.0023 ± 0.0019 µM | 58 ± 5 µM | > 500 µM | – | – | – | – | – | –
12 | N[C@@H](CN[C@@H](CN[C@@H](Cc1c[nH]cn1)C(=O)O)C(=O)O)C(=O)O [Compound 10, (S)-2-Amino-3-(((S)-1-carboxy-2-(((S)-1-carboxy-2-(1H-imidazol-4-yl)ethyl)amino)ethyl)amino)propanoic Acid] | 8 µg/mL | – | 21.7 ± 3.9 µM | 173 ± 3.9 µM | > 500 µM | 136 ± 5 µM | subpicomolar or lower | 4–8 μg/mL | 8 μg/mL | –
13 | N[C@@H](CN[C@@H](CN[C@@H](CCS)C(=O)O)C(=O)O)C(=O)O [Compound 13, ((S)-2-(((S)-2-Amino-2-carboxyethyl)amino)-2-carboxyethyl)-L-homocysteine] | 64 µg/mL | – | > 100 µM | > 1000 µM | – | – | – | – | – | –
14 | NC(=O)C[C@H](NC[C@H](NC[C@H](N)C(=O)O)C(=O)O)C(=O)O [Compound 16, ((S)-2-(((S)-2-Amino-2-carboxyethyl)amino)-2-carboxyethyl)-L-asparagine] | 16 µg/mL | 0.001 ± 0.0001 µM | 18.3 ± 0.7 µM | > 1000 µM | – | – | – | 16 μg/mL | 32 μg/mL | –
15 | N=C(N)NCCC[C@H](NC[C@H](NC[C@H](N)C(=O)O)C(=O)O)C(=O)O [Compound 17, ((S)-2-(((S)-2-Amino-2-carboxyethyl)amino)-2-carboxyethyl)-L-arginine] | >64 µg/mL | 0.024 ± 0.006 µM | > 100 µM | > 1000 µM | – | – | – | – | – | –
16 | N[C@@H](CN[C@@H](CN[C@@H](CO)C(=O)O)C(=O)O)C(=O)O [Compound 19, (S)-2-Amino-3-(((S)-1-carboxy-2-(((S)-1-carboxy-2-hydroxyethyl)amino)ethyl)amino)propanoic Acid] | 32 µg/mL | 0.0045 ± 0.00175 µM | 80 ± 0.7 µM | > 1000 µM | – | – | – | – | – | –
17 | N[C@@H](CN[C@@H](CN[C@@H](Cc1ccc(O)cc1)C(=O)O)C(=O)O)C(=O)O [Compound 20, (S)-2-Amino-3-(((S)-1-carboxy-2-(((S)-1-carboxy-2-(4-hydroxyphenyl)ethyl)amino)ethyl)amino)propanoic Acid] | 16 µg/mL | 0.00064 ± 0.00017 µM | 38 ± 1.8 µM | 172 ± 1.5 µM | – | – | – | 32 μg/mL | 64 μg/mL | –
18 | N[C@@H](CN[C@@H](CN[C@H](C(=O)O)c1ccc(O)cc1)C(=O)O)C(=O)O [Compound 22, (S)-2-Amino-3-(((S)-1-carboxy-2-(((S)-carboxy(4-hydroxyphenyl)methyl)amino)ethyl)amino)propanoic Acid] | >64 µg/mL | 0.0095 ± 0.0065 µM | 283 ± 27.4 µM | 23 ± 3.6 µM | – | – | – | – | – | –
19 | N[C@@H](CN[C@@H](CN[C@@H](Cc1cccs1)C(=O)O)C(=O)O)C(=O)O [Compound 23, (S)-2-Amino-3-(((S)-1-carboxy-2-(((S)-1-carboxy-2-(thiophen-2-yl)ethyl)amino)ethyl)amino)propanoic Acid] | 64 µg/mL | 0.0042 ± 0.0025 µM | 42.2 ± 4.1 µM | 9.7 ± 1.7 µM | – | – | – | – | – | > 8 μg/mL
